Source: PMC7034990 (Science Advances, 2020)

Experiments:
[1] = molecular target: ABC-C2 (multidrug resistance-associated protein 2) (Homo sapiens, UniProt Q92887); test: ABC transporter inhibition, ABC-C2; assay type: in vitro ADME; settings: read-out: inhibition of ABC-C2
[2] = test system: bronchial epithelial cells (F508del/F508del, F508del/other mutation, non-CF); test: TEEC/PD technique; assay type: cell-based, human; settings: for F508del-CFTR function, ∆Ieq: 10 nM
Outline: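 CF and non-CF primary bronchial epithelia at air-liquid interface on 0.33-cm2 inserts were treated 24 h at 37°C, 5% CO2. Measurements used Coon's F12 with NaHCO3 replaced by 20 mM Na-Hepes (pH 7.3), after 1 h equilibration. TEER and PD were read at baseline, after apical amiloride 10 μM, forskolin 10 μM + genistein 50 μM bilateral, then apical PPQ102 30 μM, 10 min each. Ieq came from Ohm's law; ∆Ieq = change on PPQ102.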

P574H-CFTR = P574H-CFTR (Homo sapiens, UniProt P13569, P574H); test: Rescue of P574H-CFTR in FRT cells; assay type: cell-based; settings: 37 °C or 32 °C
Chain of P574H-CFTR (P13569 whole entry P574H): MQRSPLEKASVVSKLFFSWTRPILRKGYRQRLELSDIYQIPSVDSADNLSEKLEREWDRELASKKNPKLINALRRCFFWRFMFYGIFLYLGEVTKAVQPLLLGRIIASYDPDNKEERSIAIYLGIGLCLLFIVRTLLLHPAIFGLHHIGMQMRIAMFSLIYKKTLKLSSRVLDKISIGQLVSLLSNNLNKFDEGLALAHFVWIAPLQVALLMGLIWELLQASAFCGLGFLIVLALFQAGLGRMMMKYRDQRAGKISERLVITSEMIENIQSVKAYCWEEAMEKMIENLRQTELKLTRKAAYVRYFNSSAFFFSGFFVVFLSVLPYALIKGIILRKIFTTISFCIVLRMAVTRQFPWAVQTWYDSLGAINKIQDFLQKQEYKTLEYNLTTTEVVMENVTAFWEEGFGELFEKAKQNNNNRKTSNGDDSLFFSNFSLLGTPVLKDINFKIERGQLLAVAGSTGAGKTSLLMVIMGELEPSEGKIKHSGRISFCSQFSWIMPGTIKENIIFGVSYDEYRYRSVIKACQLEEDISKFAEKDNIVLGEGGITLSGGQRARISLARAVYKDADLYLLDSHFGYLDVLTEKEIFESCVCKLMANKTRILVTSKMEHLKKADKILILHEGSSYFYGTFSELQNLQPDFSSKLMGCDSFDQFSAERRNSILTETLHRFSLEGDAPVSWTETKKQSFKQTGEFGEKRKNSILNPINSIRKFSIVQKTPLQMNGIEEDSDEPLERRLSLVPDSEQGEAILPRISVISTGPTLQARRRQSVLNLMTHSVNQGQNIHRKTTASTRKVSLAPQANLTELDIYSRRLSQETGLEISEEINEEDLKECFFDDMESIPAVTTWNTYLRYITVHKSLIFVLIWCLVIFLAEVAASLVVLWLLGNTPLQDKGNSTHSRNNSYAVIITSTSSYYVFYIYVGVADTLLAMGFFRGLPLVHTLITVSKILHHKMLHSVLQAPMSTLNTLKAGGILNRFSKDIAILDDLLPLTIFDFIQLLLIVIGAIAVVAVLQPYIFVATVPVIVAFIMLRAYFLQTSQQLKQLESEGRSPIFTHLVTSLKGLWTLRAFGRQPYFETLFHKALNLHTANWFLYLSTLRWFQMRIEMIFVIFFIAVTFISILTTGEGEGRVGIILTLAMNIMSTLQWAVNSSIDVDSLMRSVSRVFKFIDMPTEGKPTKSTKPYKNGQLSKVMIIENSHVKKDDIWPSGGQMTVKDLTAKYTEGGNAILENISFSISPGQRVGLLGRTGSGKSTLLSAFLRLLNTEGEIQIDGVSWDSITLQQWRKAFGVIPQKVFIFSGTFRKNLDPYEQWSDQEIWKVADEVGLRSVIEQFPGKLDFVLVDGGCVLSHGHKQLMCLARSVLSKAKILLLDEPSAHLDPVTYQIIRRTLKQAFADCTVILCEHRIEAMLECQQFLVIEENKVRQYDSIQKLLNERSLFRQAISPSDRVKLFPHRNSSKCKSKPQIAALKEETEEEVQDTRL
Outline: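 FRT cells stably co-expressing P574H-CFTR and HS-YFP (H148Q/I152L), plated at 50,000/well. After a PBS wash, cells were stimulated 25 min with forskolin 20 μM plus VX-770 1 μM. Iodide solution was then injected (final I− 100 mM) and YFP fluorescence read at 500/535 nm ex/em. Values were normalized to initial background-subtracted fluorescence. I− influx rate came from an exponential fit of the final 11 s.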

[3] = test system: Ca2+-activated Cl− secretion in bronchial epithelia; test: Ca2+-activated Cl− secretion elicited by UTP; assay type: cell-based, human; settings: UTP 100 μM; ARN23765 10 nM, VX-809 1 μM, 24 hr
Outline: (§1)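 Primary bronchial epithelial cells came from lung-transplant bronchi and were differentiated on porous inserts, then kept 2–3 weeks under air-liquid culture. Correctors or DMSO were given in basolateral medium. Epithelia were mounted in a vertical diffusion chamber, bicarbonate saline (126 mM NaCl, 24 mM NaHCO3, 10 mM glucose) both sides, gassed 5% CO2:95% air, 37°C. Voltage was clamped and short-circuit current recorded. ENaC was blocked with amiloride (10 μM).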

ENaC = molecular target: T1, ENaC (Homo sapiens, UniProt P37088+P51168+P51170); test: ENaC function from the response to apical amiloride; assay type: cell-based; settings: amiloride 10 μM; correctors for 24 hr
T1 sequence (P37088 1-669): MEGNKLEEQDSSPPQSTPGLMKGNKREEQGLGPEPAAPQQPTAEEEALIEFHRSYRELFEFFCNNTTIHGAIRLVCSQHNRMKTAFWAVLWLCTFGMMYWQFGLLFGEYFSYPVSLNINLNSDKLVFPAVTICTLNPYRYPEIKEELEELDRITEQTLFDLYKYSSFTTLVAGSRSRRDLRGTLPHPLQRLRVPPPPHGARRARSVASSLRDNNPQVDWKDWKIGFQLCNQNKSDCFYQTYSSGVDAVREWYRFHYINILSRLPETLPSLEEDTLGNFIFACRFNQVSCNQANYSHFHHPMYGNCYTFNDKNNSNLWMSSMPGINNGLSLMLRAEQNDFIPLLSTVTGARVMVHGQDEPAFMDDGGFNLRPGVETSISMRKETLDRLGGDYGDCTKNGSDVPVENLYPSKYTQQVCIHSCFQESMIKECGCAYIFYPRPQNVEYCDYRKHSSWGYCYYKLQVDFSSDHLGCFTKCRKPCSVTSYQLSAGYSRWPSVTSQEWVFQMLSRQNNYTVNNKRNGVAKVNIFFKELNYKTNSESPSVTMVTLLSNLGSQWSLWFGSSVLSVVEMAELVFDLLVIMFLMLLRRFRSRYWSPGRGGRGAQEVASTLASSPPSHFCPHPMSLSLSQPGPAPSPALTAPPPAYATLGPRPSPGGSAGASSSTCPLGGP
T1 sequence (P51168 1-640): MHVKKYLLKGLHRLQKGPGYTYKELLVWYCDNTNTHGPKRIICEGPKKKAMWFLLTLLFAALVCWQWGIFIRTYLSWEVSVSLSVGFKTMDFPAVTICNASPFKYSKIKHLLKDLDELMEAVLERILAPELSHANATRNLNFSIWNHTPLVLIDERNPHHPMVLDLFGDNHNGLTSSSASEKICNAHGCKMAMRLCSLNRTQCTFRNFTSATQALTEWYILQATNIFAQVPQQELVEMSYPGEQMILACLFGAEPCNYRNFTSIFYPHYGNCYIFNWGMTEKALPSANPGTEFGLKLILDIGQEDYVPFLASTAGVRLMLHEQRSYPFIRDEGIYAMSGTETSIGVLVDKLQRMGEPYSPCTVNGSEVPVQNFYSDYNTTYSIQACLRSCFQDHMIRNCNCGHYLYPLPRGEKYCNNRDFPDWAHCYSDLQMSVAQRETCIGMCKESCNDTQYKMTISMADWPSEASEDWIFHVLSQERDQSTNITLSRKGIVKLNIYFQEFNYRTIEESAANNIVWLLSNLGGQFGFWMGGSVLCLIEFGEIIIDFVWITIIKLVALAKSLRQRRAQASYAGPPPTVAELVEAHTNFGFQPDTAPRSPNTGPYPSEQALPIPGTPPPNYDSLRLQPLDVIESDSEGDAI
T1 sequence (P51170 1-649): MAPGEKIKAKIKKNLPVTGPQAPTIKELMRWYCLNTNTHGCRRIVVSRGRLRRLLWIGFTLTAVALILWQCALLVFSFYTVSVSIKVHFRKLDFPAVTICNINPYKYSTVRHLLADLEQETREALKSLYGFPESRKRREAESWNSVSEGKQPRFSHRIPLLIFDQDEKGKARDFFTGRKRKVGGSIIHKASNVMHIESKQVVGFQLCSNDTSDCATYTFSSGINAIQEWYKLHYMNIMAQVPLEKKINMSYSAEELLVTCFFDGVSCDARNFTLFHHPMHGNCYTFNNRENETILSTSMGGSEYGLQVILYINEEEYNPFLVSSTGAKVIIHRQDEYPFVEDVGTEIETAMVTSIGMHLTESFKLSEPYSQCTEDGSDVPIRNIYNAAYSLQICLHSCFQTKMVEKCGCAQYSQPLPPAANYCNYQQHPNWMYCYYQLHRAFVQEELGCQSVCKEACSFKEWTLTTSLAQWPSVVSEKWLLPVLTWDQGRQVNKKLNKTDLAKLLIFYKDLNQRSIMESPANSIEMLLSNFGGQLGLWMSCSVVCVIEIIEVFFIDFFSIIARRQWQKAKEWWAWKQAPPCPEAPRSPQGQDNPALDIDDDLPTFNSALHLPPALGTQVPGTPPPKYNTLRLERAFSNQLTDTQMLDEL
Outline: as §1

[4] = molecular target: ABC-B1 (MDR1, P-glycoprotein) (Homo sapiens, UniProt P08183); test: ABC transporter inhibition, ABC-B1; assay type: in vitro ADME
Chain of ABC-B1 (MDR1, P-glycoprotein) (P08183 whole entry, species assumed): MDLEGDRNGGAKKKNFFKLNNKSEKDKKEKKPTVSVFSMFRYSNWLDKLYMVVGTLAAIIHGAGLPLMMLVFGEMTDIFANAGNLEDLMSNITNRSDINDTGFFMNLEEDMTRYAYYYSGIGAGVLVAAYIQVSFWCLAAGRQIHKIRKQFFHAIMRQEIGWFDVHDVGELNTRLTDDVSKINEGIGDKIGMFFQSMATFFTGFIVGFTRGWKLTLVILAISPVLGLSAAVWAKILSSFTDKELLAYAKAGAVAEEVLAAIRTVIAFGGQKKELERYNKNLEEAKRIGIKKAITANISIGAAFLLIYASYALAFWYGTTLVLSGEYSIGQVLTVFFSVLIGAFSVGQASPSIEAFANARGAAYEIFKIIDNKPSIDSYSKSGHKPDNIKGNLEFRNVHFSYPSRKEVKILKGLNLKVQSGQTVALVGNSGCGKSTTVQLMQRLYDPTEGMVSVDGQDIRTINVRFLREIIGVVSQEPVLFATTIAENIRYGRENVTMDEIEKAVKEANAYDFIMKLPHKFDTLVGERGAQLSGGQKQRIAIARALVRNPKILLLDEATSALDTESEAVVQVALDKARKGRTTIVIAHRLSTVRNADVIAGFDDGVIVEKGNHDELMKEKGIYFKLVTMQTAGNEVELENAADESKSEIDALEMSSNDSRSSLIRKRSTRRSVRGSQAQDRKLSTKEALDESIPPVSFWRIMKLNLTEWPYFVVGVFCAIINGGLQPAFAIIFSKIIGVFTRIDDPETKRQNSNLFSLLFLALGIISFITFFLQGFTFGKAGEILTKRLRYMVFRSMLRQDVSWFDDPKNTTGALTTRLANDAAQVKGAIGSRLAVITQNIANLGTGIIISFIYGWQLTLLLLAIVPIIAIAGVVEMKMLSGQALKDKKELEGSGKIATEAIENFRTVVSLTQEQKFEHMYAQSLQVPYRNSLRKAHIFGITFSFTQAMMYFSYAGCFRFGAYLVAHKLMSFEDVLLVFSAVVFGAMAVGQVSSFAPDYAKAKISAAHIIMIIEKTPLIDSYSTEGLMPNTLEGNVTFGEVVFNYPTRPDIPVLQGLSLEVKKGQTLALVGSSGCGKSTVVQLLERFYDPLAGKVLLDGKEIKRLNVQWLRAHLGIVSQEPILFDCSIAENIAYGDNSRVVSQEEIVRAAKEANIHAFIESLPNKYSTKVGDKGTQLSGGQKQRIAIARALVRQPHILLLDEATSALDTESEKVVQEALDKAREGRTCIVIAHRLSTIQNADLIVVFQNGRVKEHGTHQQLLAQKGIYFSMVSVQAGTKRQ

[5] = test system: receptors, monoamine transporters, ABC proteins, and hERG channel; test: Off-target panel; settings: 10 μM

Chain of ABC-C2 (multidrug resistance-associated protein 2) (Q92887 whole entry, species assumed): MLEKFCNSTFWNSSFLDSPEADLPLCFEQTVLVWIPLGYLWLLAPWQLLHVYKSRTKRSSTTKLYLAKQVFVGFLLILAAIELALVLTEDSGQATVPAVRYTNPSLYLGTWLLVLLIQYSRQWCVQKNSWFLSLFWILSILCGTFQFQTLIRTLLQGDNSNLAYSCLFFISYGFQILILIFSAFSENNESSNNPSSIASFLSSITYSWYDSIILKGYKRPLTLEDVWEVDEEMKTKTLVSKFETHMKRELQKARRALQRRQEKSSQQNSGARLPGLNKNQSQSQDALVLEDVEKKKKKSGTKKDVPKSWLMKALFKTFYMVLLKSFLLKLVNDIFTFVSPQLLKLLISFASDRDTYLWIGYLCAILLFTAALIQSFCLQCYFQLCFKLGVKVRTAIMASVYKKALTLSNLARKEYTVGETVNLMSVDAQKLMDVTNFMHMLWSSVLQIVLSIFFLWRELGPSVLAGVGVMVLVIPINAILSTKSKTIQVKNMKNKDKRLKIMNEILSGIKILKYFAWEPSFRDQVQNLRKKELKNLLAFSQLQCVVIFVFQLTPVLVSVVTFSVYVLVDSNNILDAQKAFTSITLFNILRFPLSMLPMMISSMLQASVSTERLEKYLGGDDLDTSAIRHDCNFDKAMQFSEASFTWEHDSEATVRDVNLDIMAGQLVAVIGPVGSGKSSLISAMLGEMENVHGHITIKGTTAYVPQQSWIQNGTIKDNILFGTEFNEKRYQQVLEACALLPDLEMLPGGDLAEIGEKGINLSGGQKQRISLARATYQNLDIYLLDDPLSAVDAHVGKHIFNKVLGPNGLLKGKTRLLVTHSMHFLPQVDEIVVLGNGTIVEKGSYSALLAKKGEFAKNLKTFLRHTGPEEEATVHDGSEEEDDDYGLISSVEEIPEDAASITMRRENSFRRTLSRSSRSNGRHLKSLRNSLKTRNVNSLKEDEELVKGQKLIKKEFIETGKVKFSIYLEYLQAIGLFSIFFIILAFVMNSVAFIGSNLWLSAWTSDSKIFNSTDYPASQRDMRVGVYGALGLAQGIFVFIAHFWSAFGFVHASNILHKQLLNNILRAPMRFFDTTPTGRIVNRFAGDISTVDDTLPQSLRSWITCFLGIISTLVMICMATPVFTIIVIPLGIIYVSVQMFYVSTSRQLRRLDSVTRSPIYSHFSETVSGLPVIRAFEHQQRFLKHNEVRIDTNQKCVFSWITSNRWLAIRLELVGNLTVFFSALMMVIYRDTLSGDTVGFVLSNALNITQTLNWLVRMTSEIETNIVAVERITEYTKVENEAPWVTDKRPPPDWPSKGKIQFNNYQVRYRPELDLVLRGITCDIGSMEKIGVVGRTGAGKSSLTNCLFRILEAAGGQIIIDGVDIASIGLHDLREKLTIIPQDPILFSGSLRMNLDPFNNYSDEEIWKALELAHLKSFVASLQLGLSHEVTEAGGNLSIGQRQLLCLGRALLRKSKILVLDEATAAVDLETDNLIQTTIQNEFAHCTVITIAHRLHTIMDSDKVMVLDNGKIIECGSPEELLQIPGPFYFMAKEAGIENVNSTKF

## CN(C(=O)c1cccc(-n2nc(C(F)(F)F)c3c2[C@@H](Oc2ccc(C(=O)O)cc2)CCC3)c1)c1ccc2c(c1)OC(F)(F)O2 [ARN23765]
[1]
  inhibition at 10 µM: 27%
[2]; cells from four patients with F508del/F508del, 24 hours
  F508del-CFTR function, ∆Ieq: markedly increased F508del-CFTR function, with results comparable to those of VX-809 (1 μM)
[2]; epithelia from two patients with a single copy of F508del and a premature stop codon (R553X and G542X)
  F508del-CFTR function, ∆Ieq: notably effective
[2]; non-CF epithelia, ARN23765 10 nM, VX-809 1 μM
  wild-type CFTR function, ∆Ieq: elicited a significant increase of wild-type CFTR function
P574H-CFTR
  P574H-CFTR function: improves the function of P574H-CFTR, particularly in combination with low temperature
[3]
  Ca2+-activated Cl− secretion: unaffected
ENaC
  amplitude of the response to apical amiloride, ENaC function: modestly reduced
[4]
  inhibition at 10 µM: 13%
[5]
  effects on a panel of relevant biological targets: no alerting effects
